Assay results published in ChEMBL document CHEMBL3596093, “Synthesis and antimicrobial evaluation of 5-aryl-1,2,4-triazole-3-thione derivatives containing a rhodanine moiety” (2015).
≈ marks a conversion by molar mass, not a printed value.

Experiments:
Staphylococcus aureus [1] = experiment: Antibacterial activity against Staphylococcus aureus RN4220 after 24 hrs by two-fold serial dilution method; assay type: functional; settings: RN4220, 24 h
Method in brief: (§1)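 Broth microdilution MIC. Bacteria grown to mid-log phase in Mueller-Hinton broth, diluted 1000-fold, about 10^5 CFU/mL. Compounds from DMSO stocks, two-fold serial dilution from a final 64 µg/mL. Incubation at 37 °C for 24 h. Growth read as absorbance at 630 nm on a microplate reader. Run in triplicate.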

Staphylococcus aureus [2] = experiment: Antibacterial activity against Staphylococcus aureus KCTC 209 after 24 hrs by two-fold serial dilution method; assay type: functional; settings: KCTC 209, 24 h
Method in brief: (§2)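 Strains grown to mid-log phase in Mueller-Hinton broth, then diluted 1000-fold in the same broth to about 10^5 CFU/mL. Compounds were made up as DMSO stocks and two-fold serially diluted from a final top concentration of 64 µg/mL. Incubation was 37 °C for 24 h. Growth was read as absorbance at 630 nm on a microplate reader. MIC assays were run in triplicate.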

Staphylococcus aureus [3] = experiment: Antibacterial activity against Staphylococcus aureus KCTC 503 after 24 hrs by two-fold serial dilution method; assay type: functional; settings: KCTC 503, 24 h; method in brief: as §2
Streptococcus mutans [4] = experiment: Antibacterial activity against Streptococcus mutans 3065 after 24 hrs by two-fold serial dilution method; assay type: functional; settings: Streptococcus mutans, 3065, 24 h; method in brief: as §2
Escherichia coli [5] = experiment: Antibacterial activity against Escherichia coli KCTC 1924 after 24 hrs by two-fold serial dilution method; assay type: functional; settings: KCTC 1924, 24 h; method in brief: as §2
Escherichia coli [6] = experiment: Antibacterial activity against Escherichia coli CCARM 1356 after 24 hrs by two-fold serial dilution method; assay type: functional; settings: CCARM 1356, 24 h; method in brief: as §2
Pseudomonas aeruginosa [7] = experiment: Antibacterial activity against Pseudomonas aeruginosa 2742 after 24 hrs by two-fold serial dilution method; assay type: functional; settings: Pseudomonas aeruginosa, 2742, 24 h; method in brief: as §2
Pseudomonas aeruginosa [8] = experiment: Antibacterial activity against Pseudomonas aeruginosa 2004 after 24 hrs by two-fold serial dilution method; assay type: functional; settings: Pseudomonas aeruginosa, 2004, 24 h; method in brief: as §2
Salmonella typhimurium = experiment: Antibacterial activity against Salmonella typhimurium 2421 after 24 hrs by two-fold serial dilution method; assay type: functional, Salmonella enterica subsp. enterica serovar Typhimurium; settings: Salmonella enterica, 2421, 24 h; method in brief: as §2
Candida albicans = experiment: Antifungal activity against Candida albicans 7535 after 24 hrs by two-fold serial dilution method; assay type: functional; settings: Candida albicans, 7535, 24 h
Staphylococcus aureus [9] = experiment: Bactericidal activity against Staphylococcus aureus RN4220 after 24 hrs by agar plate method; assay type: functional; settings: RN4220, 24 h
Method in brief: (§3)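 Samples of 5 µL from MIC wells with no visible growth were plated onto fresh Mueller-Hinton agar and incubated a further 24 h at 37 °C. MBC is the lowest concentration giving no visible colony growth on the agar. Assays were run in triplicate.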

Staphylococcus aureus [10] = experiment: Bactericidal activity against Staphylococcus aureus KCTC 503 after 24 hrs by agar plate method; assay type: functional; settings: KCTC 503, 24 h
Method in brief: (§4)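 5 µL from each well without visible growth plated on fresh Mueller-Hinton agar, then 37 °C for a further 24 h. MBC is the lowest concentration giving no visible colonies. Run in triplicate.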

Streptococcus mutans [11] = experiment: Bactericidal activity against Streptococcus mutans 3065 after 24 hrs by agar plate method; assay type: functional; settings: Streptococcus mutans, 3065, 24 h; method in brief: as §3
Staphylococcus aureus [12] = experiment: Ratio of MBC to MIC for Staphylococcus aureus KCTC 503; assay type: functional
Method in brief: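 The ratio divides MBC by MIC for the same strain. MIC comes from two-fold broth microdilution in Mueller-Hinton broth (about 10^5 CFU/mL, 37 °C, 24 h, absorbance at 630 nm). MBC comes from subculturing 5 µL from clear wells onto Mueller-Hinton agar for another 24 h at 37 °C, taken as the lowest concentration with no colonies.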

Staphylococcus aureus [13] = experiment: Antibacterial activity against methicillin-resistant Staphylococcus aureus CCARM 3167 after 24 hrs by two-fold serial dilution method; assay type: functional; settings: CCARM 3167, 24 h; method in brief: as §1
Staphylococcus aureus [14] = experiment: Antibacterial activity against methicillin-resistant Staphylococcus aureus CCARM 3506 after 24 hrs by two-fold serial dilution method; assay type: functional; settings: CCARM 3506, 24 h; method in brief: as §1
Staphylococcus aureus [15] = experiment: Antibacterial activity against quinolone-resistant Staphylococcus aureus CCARM 3505 after 24 hrs by two-fold serial dilution method; assay type: functional; settings: CCARM 3505, 24 h; method in brief: as §1
Staphylococcus aureus [16] = experiment: Antibacterial activity against quinolone-resistant Staphylococcus aureus CCARM 3519 after 24 hrs by two-fold serial dilution method; assay type: functional; settings: CCARM 3519, 24 h; method in brief: as §1
Staphylococcus aureus [17] = experiment: Bactericidal activity against methicillin-resistant Staphylococcus aureus CCARM 3167 after 24 hrs by agar plate method; assay type: functional; settings: CCARM 3167, 24 h; method in brief: as §4
Staphylococcus aureus [18] = experiment: Bactericidal activity against methicillin-resistant Staphylococcus aureus CCARM 3506 after 24 hrs by agar plate method; assay type: functional; settings: CCARM 3506, 24 h; method in brief: as §4
Staphylococcus aureus [19] = experiment: Bactericidal activity against quinolone-resistant Staphylococcus aureus CCARM 3505 after 24 hrs by agar plate method; assay type: functional; settings: CCARM 3505, 24 h; method in brief: as §4
Staphylococcus aureus [20] = experiment: Bactericidal activity against quinolone-resistant Staphylococcus aureus CCARM 3519 after 24 hrs by agar plate method; assay type: functional; settings: CCARM 3519, 24 h; method in brief: as §4
Escherichia coli [21] = experiment: Bactericidal activity against Escherichia coli KCTC 1924 after 24 hrs by agar plate method; assay type: functional; settings: KCTC 1924, 24 h; method in brief: as §3

| SMILES | MIC (Staphylococcus aureus [1]) | MIC (Staphylococcus aureus [2]) | MIC (Staphylococcus aureus [3]) | MIC (Streptococcus mutans [4]) | MIC (Escherichia coli [5]) | MIC (Escherichia coli [6]) | MIC (Pseudomonas aeruginosa [7]) | MIC (Pseudomonas aeruginosa [8]) | MIC (Salmonella typhimurium) | MIC (Candida albicans) | MBC (Staphylococcus aureus [9]) | MBC (Staphylococcus aureus [10]) | MBC (Streptococcus mutans [11]) | MIC (Staphylococcus aureus [13]) | MIC (Staphylococcus aureus [14]) | MIC (Staphylococcus aureus [15]) | MIC (Staphylococcus aureus [16]) | MBC (Staphylococcus aureus [17]) | MBC (Staphylococcus aureus [19]) | MBC (Staphylococcus aureus [20]) | other results |
| --- | --- | --- | --- | --- | --- | --- | --- | --- | --- | --- | --- | --- | --- | --- | --- | --- | --- | --- | --- | --- | --- |
| Cc1ccc(-c2n[nH]c(=S)n2/N=C/c2ccc(/C=C3\SC(=S)N([C@@H](Cc4ccccc4)C(=O)O)C3=O)cc2)cc1 | 8 µg/mL (≈ 13.7 µM) | > 64 µg/mL | 64 µg/mL (≈ 109 µM) | 64 µg/mL (≈ 109 µM) | > 128 µg/mL | > 128 µg/mL | > 128 µg/mL | > 128 µg/mL | > 128 µg/mL | > 64 µg/mL | 8 µg/mL (≈ 13.7 µM) | 64 µg/mL (≈ 109 µM) | > 256 µg/mL | 8 µg/mL (≈ 13.7 µM) | 16 µg/mL (≈ 27.3 µM) | 16 µg/mL (≈ 27.3 µM) | 16 µg/mL (≈ 27.3 µM) | 64 µg/mL (≈ 109 µM) | 128 µg/mL (≈ 219 µM) | > 128 µg/mL | Ratio (Staphylococcus aureus [12]): <=4; MBC (Staphylococcus aureus [18]): 128 µg/mL (≈ 219 µM) |
| O=C(O)[C@H](Cc1ccccc1)N1C(=O)/C(=C/c2ccc(/C=N/n3c(-c4ccc(Br)cc4)n[nH]c3=S)cc2)SC1=S | 8 µg/mL (≈ 12.3 µM) | > 64 µg/mL | 8 µg/mL (≈ 12.3 µM) | 16 µg/mL (≈ 24.6 µM) | > 128 µg/mL | > 128 µg/mL | > 128 µg/mL | > 128 µg/mL | > 128 µg/mL | > 64 µg/mL | 64 µg/mL (≈ 98.4 µM) | 32 µg/mL (≈ 49.2 µM) | 64 µg/mL (≈ 98.4 µM) | 8 µg/mL (≈ 12.3 µM) | 16 µg/mL (≈ 24.6 µM) | 8 µg/mL (≈ 12.3 µM) | 8 µg/mL (≈ 12.3 µM) | 32 µg/mL (≈ 49.2 µM) | 32 µg/mL (≈ 49.2 µM) | 64 µg/mL (≈ 98.4 µM) | Ratio (Staphylococcus aureus [12]): <=4; MBC (Staphylococcus aureus [18]): 128 µg/mL (≈ 197 µM) |
| O=C(O)[C@H](Cc1ccccc1)N1C(=O)/C(=C/c2ccc(/C=N/n3c(-c4ccc(F)cc4)n[nH]c3=S)cc2)SC1=S | 16 µg/mL (≈ 27.1 µM) | > 64 µg/mL | 32 µg/mL (≈ 54.3 µM) | 64 µg/mL (≈ 109 µM) | > 128 µg/mL | > 128 µg/mL | > 128 µg/mL | > 128 µg/mL | > 128 µg/mL | > 64 µg/mL | 128 µg/mL (≈ 217 µM) | 128 µg/mL (≈ 217 µM) | 256 µg/mL (≈ 434 µM) | 16 µg/mL (≈ 27.1 µM) | 64 µg/mL (≈ 109 µM) | 16 µg/mL (≈ 27.1 µM) | 16 µg/mL (≈ 27.1 µM) | 128 µg/mL (≈ 217 µM) | 128 µg/mL (≈ 217 µM) | 128 µg/mL (≈ 217 µM) | Ratio (Staphylococcus aureus [12]): <=4; MBC (Staphylococcus aureus [18]): > 256 µg/mL |
| O=C(O)CN1C(=O)/C(=C/c2ccc(/C=N/n3c(-c4ccccc4)n[nH]c3=S)cc2)SC1=S | > 64 µg/mL | > 64 µg/mL | > 64 µg/mL | > 64 µg/mL | > 128 µg/mL | > 128 µg/mL | > 128 µg/mL | > 128 µg/mL | > 128 µg/mL | > 64 µg/mL |  |  |  | > 64 µg/mL | > 64 µg/mL | > 64 µg/mL | > 64 µg/mL |  |  |  |  |
| Cc1cccc(-c2n[nH]c(=S)n2/N=C/c2ccc(/C=C3\SC(=S)N(CC(=O)O)C3=O)cc2)c1 | > 64 µg/mL | > 64 µg/mL | 64 µg/mL (≈ 129 µM) | > 64 µg/mL | 32 µg/mL (≈ 64.6 µM) | > 128 µg/mL | > 128 µg/mL | > 128 µg/mL | > 128 µg/mL | > 64 µg/mL |  | > 256 µg/mL |  | 64 µg/mL (≈ 129 µM) | > 64 µg/mL | 64 µg/mL (≈ 129 µM) | 64 µg/mL (≈ 129 µM) | > 256 µg/mL | > 256 µg/mL | > 256 µg/mL | MBC (Escherichia coli [21]): > 256 µg/mL |
| Cc1ccc(-c2n[nH]c(=S)n2/N=C/c2ccc(/C=C3\SC(=S)N(CC(=O)O)C3=O)cc2)cc1 | > 64 µg/mL | > 64 µg/mL | > 64 µg/mL | > 64 µg/mL | > 128 µg/mL | > 128 µg/mL | > 128 µg/mL | > 128 µg/mL | > 128 µg/mL | > 64 µg/mL |  |  |  | > 64 µg/mL | > 64 µg/mL | > 64 µg/mL | 16 µg/mL (≈ 32.3 µM) |  |  | > 128 µg/mL |  |
| O=C(O)CN1C(=O)/C(=C/c2ccc(/C=N/n3c(-c4cccc(Cl)c4)n[nH]c3=S)cc2)SC1=S | > 64 µg/mL | > 64 µg/mL | > 64 µg/mL | > 64 µg/mL | > 128 µg/mL | > 128 µg/mL | > 128 µg/mL | > 128 µg/mL | > 128 µg/mL | > 64 µg/mL |  |  |  | > 64 µg/mL | > 64 µg/mL | > 64 µg/mL | > 64 µg/mL |  |  |  |  |
